Active and inactive are the calls of the source. No cut-off for these calls is given here.
Experiments:
[1] = biological target: T1, Estrogen receptor (Homo sapiens, UniProt P03372); assay: Displacement of fluorescein-labeled estrogen ligand from recombinant ER-alpha (unknown origin) incubated for 2 hrs by fluorescence polarization assay
T1 sequence (P03372 whole entry): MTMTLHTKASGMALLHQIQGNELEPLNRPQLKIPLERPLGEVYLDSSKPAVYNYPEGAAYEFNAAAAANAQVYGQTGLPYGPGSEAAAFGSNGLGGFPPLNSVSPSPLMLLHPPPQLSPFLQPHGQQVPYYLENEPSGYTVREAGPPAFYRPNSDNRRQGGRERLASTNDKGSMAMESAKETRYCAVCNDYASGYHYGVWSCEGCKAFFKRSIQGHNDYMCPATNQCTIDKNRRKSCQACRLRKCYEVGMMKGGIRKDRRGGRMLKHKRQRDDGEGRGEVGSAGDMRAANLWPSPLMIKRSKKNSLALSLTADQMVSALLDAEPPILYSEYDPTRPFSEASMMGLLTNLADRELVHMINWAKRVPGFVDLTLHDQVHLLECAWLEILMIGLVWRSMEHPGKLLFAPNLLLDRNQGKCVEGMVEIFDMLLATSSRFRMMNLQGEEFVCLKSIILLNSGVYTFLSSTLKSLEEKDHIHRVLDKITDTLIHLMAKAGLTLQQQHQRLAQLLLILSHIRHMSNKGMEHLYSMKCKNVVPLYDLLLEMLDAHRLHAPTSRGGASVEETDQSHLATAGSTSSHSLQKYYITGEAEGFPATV

[2] = system: MCF7; assay: Antiproliferative activity against human MCF7 cells incubated for 48 hrs by MTT assay; format: functional, cell-based; details: MCF7, 48 h
How it was run: (§1)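 Cells kept in RPMI1640 with 10% FBS, penicillin/streptomycin, 37 °C, 5% CO2. Seeded at 1×10^5/mL, allowed 24 h, then exposed to compound at 1×10^-4, 1×10^-5, 1×10^-6 and 1×10^-7 mol/L for 48 h; controls got medium with 1% DMSO. MTT added for 4 h in the dark, formazan dissolved in DMSO, absorbance at 490 nm used for IC50.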

[3] = system: MDA-MB-231; assay: Antiproliferative activity against human MDA-MB-231 cells incubated for 48 hrs by MTT assay; format: functional, cell-based; details: MDA-MB-231, 48 h; how it was run: as §1
[4] = system: Ishikawa; assay: Antiproliferative activity against human Ishikawa cells incubated for 48 hrs by MTT assay; format: functional, cell-based; how it was run: as §1
[5] = biological target: T2, Vascular endothelial growth factor receptor 2 (Homo sapiens, UniProt P35968)
T2 sequence (P35968 whole entry): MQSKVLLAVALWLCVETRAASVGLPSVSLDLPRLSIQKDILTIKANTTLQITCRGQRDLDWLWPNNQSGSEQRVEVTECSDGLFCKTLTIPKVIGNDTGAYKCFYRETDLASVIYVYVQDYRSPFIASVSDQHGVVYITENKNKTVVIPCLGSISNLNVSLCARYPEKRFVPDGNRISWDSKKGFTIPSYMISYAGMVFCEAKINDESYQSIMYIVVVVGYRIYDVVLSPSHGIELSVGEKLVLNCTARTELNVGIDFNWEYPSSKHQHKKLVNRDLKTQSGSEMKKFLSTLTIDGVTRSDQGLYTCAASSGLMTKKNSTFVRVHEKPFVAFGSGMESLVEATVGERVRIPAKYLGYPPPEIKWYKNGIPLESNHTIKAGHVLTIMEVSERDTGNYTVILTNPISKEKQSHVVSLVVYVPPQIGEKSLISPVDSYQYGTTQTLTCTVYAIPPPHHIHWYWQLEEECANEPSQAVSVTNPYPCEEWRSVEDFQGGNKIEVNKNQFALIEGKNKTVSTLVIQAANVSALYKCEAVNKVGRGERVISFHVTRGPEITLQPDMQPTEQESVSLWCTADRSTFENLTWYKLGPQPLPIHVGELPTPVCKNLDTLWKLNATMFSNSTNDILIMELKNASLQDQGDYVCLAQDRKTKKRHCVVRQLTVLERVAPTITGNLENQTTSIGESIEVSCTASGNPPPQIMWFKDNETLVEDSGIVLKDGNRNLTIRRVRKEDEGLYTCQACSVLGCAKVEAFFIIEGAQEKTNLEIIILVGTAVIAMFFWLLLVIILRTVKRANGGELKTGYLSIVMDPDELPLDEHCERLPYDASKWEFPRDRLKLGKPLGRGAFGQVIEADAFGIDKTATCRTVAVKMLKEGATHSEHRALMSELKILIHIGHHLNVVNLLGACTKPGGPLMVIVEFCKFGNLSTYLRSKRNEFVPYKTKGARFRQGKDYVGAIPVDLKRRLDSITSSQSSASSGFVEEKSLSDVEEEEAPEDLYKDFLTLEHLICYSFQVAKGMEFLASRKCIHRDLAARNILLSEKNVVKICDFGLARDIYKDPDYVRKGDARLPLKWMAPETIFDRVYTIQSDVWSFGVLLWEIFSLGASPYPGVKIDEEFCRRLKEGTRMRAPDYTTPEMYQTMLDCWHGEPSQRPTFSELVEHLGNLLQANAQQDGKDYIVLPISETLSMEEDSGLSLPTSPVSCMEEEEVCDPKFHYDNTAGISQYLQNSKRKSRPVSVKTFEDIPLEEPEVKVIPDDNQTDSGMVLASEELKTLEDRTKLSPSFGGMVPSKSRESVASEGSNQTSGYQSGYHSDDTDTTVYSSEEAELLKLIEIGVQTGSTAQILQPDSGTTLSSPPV

[6] = system: HUVEC; assay: Antiangiogenic activity in HUVEC assessed as inhibition of cell proliferation incubated for 48 hrs by MTT assay; format: functional, cell-based; details: Homo sapiens; how it was run: as §1
[7] = biological target: T2, Vascular endothelial growth factor receptor 2; assay: Inhibition of VEGFR2 in HUVEC assessed as reduction in expression of phosphorylated VEGFR2 incubated for 24 hrs by Western blot analysis; format: cell-based
How it was run: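 HUVEC treated 24 h, washed with PBS, lysed on ice in Tris/SDS/glycerol/β-mercaptoethanol buffer. Protein measured by BCA, equal amounts run on 12% SDS-PAGE, semi-dry transfer to PVDF. Primary antibodies (p-VEGFR-2, VEGFR-2) overnight at 4 °C, HRP secondary 1 h at 37 °C, ECL detection. Phosphorylation rate by densitometry, mean ± SD, n=3.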

[8] = biological target: T2, Vascular endothelial growth factor receptor 2; assay: Inhibition of VEGFR2 in human MCF7 cells assessed as reduction in expression of phosphorylated VEGFR2 at 0.25 to 1 uM incubated for 24 hrs by Western blot analysis; format: cell-based
How it was run: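 MCF-7 cells treated 24 h, lysed on ice, protein quantified by BCA, equal loads separated on 12% SDS-PAGE and blotted to PVDF. Probed for p-VEGFR-2 and total VEGFR-2 overnight at 4 °C, HRP secondary 1 h at 37 °C, chemiluminescence on film. VEGFR-2 phosphorylation rate by densitometry, mean ± SD (n=3).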

[9] = biological target: T2, Vascular endothelial growth factor receptor 2; details: HUVEC, at 1 µM
[10] = biological target: T2, Vascular endothelial growth factor receptor 2; details: MCF7, at 1 µM
[11] = biological target: T2, Vascular endothelial growth factor receptor 2; details: MCF7, at 1 µM; remark: listed apart in the source

| IC50 [1] [µM] | IC50 [2] [µM] | IC50 [3] [µM] | IC50 [5] | IC50 ([5]; read-out: IC50) [µM] | inhibition [7] | inhibition [8] | inhibition [9] | inhibition [10] | inhibition [11] | SMILES | IC50 [4] [µM] | IC50 [6] [µM] |
| --- | --- | --- | --- | --- | --- | --- | --- | --- | --- | --- | --- | --- |
| 23.3 | 1.1 | > 100 | Not Active |  |  |  |  |  |  | COc1ccc2c(c1)C(=O)c1c-2n(-c2ccc(OCCN3CCN(C)CC3)cc2)c(=O)c2cc(OC)ccc12 | 10.9 | 12 |
| 24.9 | 0.3 | 2.8 | Not Active |  |  |  |  |  |  | COc1ccc2c(c1)C(=O)c1c-2n(-c2ccc(OCCN3CCCCC3)cc2)c(=O)c2cc(OC)ccc12 | 9.6 | > 100 |
| > 100 | > 100 | > 100 | Not Active |  |  |  |  |  |  | COc1ccc2c(c1)C(=O)c1c-2n(-c2ccc(OCCN3CCOCC3)cc2)c(=O)c2cc(OC)ccc12 | > 100 | > 100 |
| 39.4 | 1.4 | 0.6 | Not Active |  |  |  |  |  |  | COc1ccc2c(c1)C(=O)c1c-2n(-c2ccc(OCCCN(C)C)cc2)c(=O)c2cc(OC)ccc12 | 9.6 | 25 |
| 39.8 | 2.3 | 1.5 | Not Active |  |  |  |  |  |  | CCN(CC)CCCOc1ccc(-n2c3c(c4ccc(OC)cc4c2=O)C(=O)c2cc(OC)ccc2-3)cc1 | 4.1 | 16 |
| 38.3 | 7.8 | 21.7 | Not Active |  |  |  |  |  |  | COc1ccc2c(c1)C(=O)c1c-2n(-c2ccc(OCCCN3CCCCC3)cc2)c(=O)c2cc(OC)ccc12 | 4.5 | > 100 |
| 7.2 | 1.2 | 0.5 |  | 0.099 | Dose-dependent effect | Active | Active | Active | Active | O=C1c2cc(O)ccc2-c2c1c1ccc(O)cc1c(=O)n2-c1ccc(OCCN2CCCC2)cc1 | 8.2 | 0.8 |
| 24.4 | 1.1 | 1.1 |  | 3.9 |  |  |  |  |  | COc1ccc2c(c1)C(=O)c1c-2n(-c2ccc(OCCN(C)C)cc2)c(=O)c2cc(OC)ccc12 | 10.6 | 35.6 |
| 35.2 | > 100 | > 100 | Not Active |  |  |  |  |  |  | COc1ccc2c(c1)C(=O)c1c-2n(-c2ccc(OCCCN3CCN(C)CC3)cc2)c(=O)c2cc(OC)ccc12 | > 100 | > 100 |
| > 100 | > 100 | > 100 | Not Active |  |  |  |  |  |  | COc1ccc2c(c1)C(=O)c1c-2n(-c2ccc(OCCCN3CCOCC3)cc2)c(=O)c2cc(OC)ccc12 | > 100 | > 100 |
| 3.4 | 1.1 | 0.8 |  | 0.25 |  |  |  |  |  | O=C1c2cc(O)ccc2-c2c1c1ccc(O)cc1c(=O)n2-c1ccc(OCCN2CCCCC2)cc1 | 4.3 | 1.3 |

The remaining lines, values behind:

| SMILES | IC50 [1] [µM] | IC50 [2] [µM] | IC50 [3] [µM] | IC50 [5] | IC50 ([5]; read-out: IC50) [µM] | inhibition [7] | inhibition [8] | inhibition [9] | inhibition [10] | inhibition [11] | IC50 [4] [µM] | IC50 [6] [µM] |
| --- | --- | --- | --- | --- | --- | --- | --- | --- | --- | --- | --- | --- |
| COc1ccc2c(c1)C(=O)c1c-2n(-c2ccc(OCCCN3CCCC3)cc2)c(=O)c2cc(OC)ccc12 | 40.3 | 3.2 | 3 | Not Active |  |  |  |  |  |  | 12.8 | 5.1 |
| O=C1c2cc(O)ccc2-c2c1c1ccc(O)cc1c(=O)n2-c1ccc(OCCN2CCOCC2)cc1 | 19.8 | > 100 | > 100 | Not Active |  |  |  |  |  |  | > 100 | > 100 |
| CCN(CC)CCNC(=O)c1c(C)[nH]c(/C=C2\C(=O)Nc3ccc(F)cc32)c1C [SUNITINIB] |  |  |  |  |  |  |  |  |  |  |  | 0.8 |
| CN(C)CCOc1ccc(-n2c3c(c4ccc(O)cc4c2=O)C(=O)c2cc(O)ccc2-3)cc1 | 7.6 | 3.8 | 3.3 |  | 0.33 |  |  |  |  |  | 5.1 | 4.6 |
| CC/C(=C(\c1ccccc1)c1ccc(OCCN(C)C)cc1)c1ccccc1 [TAMOXIFEN] |  | 5.3 | 13.9 |  |  |  |  |  |  |  | 6 |  |
| COc1ccc2c(c1)C(=O)c1c-2n(-c2ccc(OCCN3CCCC3)cc2)c(=O)c2cc(OC)ccc12 | 17.7 | 0.7 | 0.7 | Not Active |  |  |  |  |  |  | 8.7 | > 100 |
| CCN(CC)CCOc1ccc(-n2c3c(c4ccc(O)cc4c2=O)C(=O)c2cc(O)ccc2-3)cc1 | 6.7 | 0.8 | 1 |  | 0.12 |  |  |  |  |  | 4 | 1.8 |
| CCN(CC)CCOc1ccc(-n2c3c(c4ccc(OC)cc4c2=O)C(=O)c2cc(OC)ccc2-3)cc1 | 18.7 | 0.7 | 1.3 |  | 1.03 |  |  |  |  |  | 6.7 | 11.4 |
| CN1CCN(CCOc2ccc(-n3c4c(c5ccc(O)cc5c3=O)C(=O)c3cc(O)ccc3-4)cc2)CC1 | 10.6 | 2.5 | 4.1 | Not Active |  |  |  |  |  |  | 6.1 | 1.1 |
